Measurements of several laboratories.
Lines come from different studies, so protocols differ.
MAL12: Alpha-glucosidase MAL12 (MAL12, Saccharomyces cerevisiae S288c, UniProt P53341)
BUB1: Mitotic checkpoint serine/threonine-protein kinase BUB1 (BUB1, Homo sapiens, UniProt O43683)
MAP3K7: Mitogen-activated protein kinase kinase kinase 7 (MAP3K7, Homo sapiens, UniProt O43318)

Compound	target	test	conditions	measurement	value
COc1cc2c3c(c1OC)-c1c(OC)ccc(O)c1CC3N(C)CC2 (stereo not drawn)	Alpha-1A adrenergic receptor (ADRA1A, Homo sapiens, UniProt P35348)	ligand displacement, radioligand	10 µM	inhibition	9%
O=c1cc(-c2ccc(O)c(O)c2)oc2c(Br)c(O)c(Br)c(O)c12	MAL12	enzyme activity, inhibitor, absorbance	50 µM	inhibition	95.1%
C#Cc1cc(-c2cc(Nc3nc(N[C@@H](C)c4ccc(F)cn4)ncc3Cl)n[nH]2)ccc1C=O	BUB1	enzyme activity, inhibitor	0.2 µM	inhibition	35%
CS(=O)(=NC#N)c1ccccc1Nc1nc(Nc2ccnc(CO)c2)ncc1Cl (stereo not drawn)	MAP3K7	enzyme activity, inhibitor	1 µM	remaining activity	80.5%
O=c1cc(-c2ccccc2)oc2cc(O)cc(O)c12	MAL12	enzyme activity, inhibitor, absorbance	50 µM	inhibition	31.2%
C1=C/COCc2cc(ccc2OCCN2CCCC2)Nc2nccc(n2)-c2cccc(c2)COC/1	BUB1	binding	0.1 µM	remaining binding	91%
CCCCC(=O)Nc1ccc(-c2ccc3ncn(CCC)c(=O)c3c2)cn1	Serine/threonine-protein kinase tousled-like 2 (TLK2, Homo sapiens, UniProt Q86UE8)	binding, competition with immobilised ligand	0.5 µM	remaining binding	87%
COc1ccc2oc(-c3ccc4nc(N)oc4c3)c/c(=N\c3ccccc3NC(=O)CCN)c2c1	Bone morphogenetic protein receptor type-1B (BMPR1B, Homo sapiens, UniProt O00238)	binding	1 µM	remaining binding	99%
C#Cc1cnc(Nc2ccc(CO)cc2)nc1Nc1ccccc1C(=O)NC	MAP3K7	enzyme activity, inhibitor	1 µM	remaining activity	76.9%
O=c1c(O)c(-c2ccc(O)cc2)oc2cc(O)cc(O)c12	MAL12	enzyme activity, inhibitor, absorbance	50 µM	inhibition	39.8%
C#Cc1cnc(Nc2ccc(CO)nc2)nc1Nc1ccccc1S(C)(=O)=NC#N (stereo not drawn)	MAP3K7	enzyme activity, inhibitor	1 µM	remaining activity	50.4%
O=C1C[C@@H](c2ccc(O)cc2)Oc2cc(O)cc(O)c21	MAL12	enzyme activity, inhibitor, absorbance	50 µM	inhibition	26.5%
